Data taken from ChEMBL document CHEMBL2163334, “Discovery of highly potent and selective pan-Aurora kinase inhibitors with enhanced in vivo antitumor therapeutic index” (J Med Chem, 2012).
Active and inactive are the calls of the source. No cut-off for these calls is given here.

Legend:
[1] = Volume of distribution in Nu/Nu rat at 30 mg/kg, iv administered using TPPW as vehicle; type: ADME, organism-based; parameters: dose 30 mg/kg, route intravenous; settings: in vivo
How it was run: (§1)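 Plasma from K3 EDTA blood at 5, 15, 30 min, 1, 2, 4, 6, 24 h; acetonitrile extraction with internal standard, LC-MS/MS on C8 column, 5-95% ACN gradient with 0.05% formic acid.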

[2] = Half life in Sprague-Dawley rat at 1 mg/kg, iv administered using PEG400/water as vehicle; type: ADME, organism-based; parameters: dose 1 mg/kg, route intravenous; settings: in vivo
How it was run: (§2)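 SD rats fasted overnight, given 1 mg/kg iv in PEG400/water (3:1, v/v); three per arm. Blood into K3 EDTA at 5, 15, 30 min, 1, 2, 4, 6, 24 h, spun at 4 °C; plasma extracted with six volumes acetonitrile plus internal standard and quantified by LC-MS/MS (C8 column, formic acid/ACN gradient).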

[3] = tested on: HCT-116; experiment: Antitumor activity against human HCT116 cells xenografted in athymic nude rat assessed as tumor stasis at 10 to 20 mg/kg, iv administered every other day from day 10 post tumor-injection for 3 weeks measured upto 40 days; type: functional, organism-based
How it was run: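 HCT-116 flank xenografts in nude rats, groups of 10 at mean 301-306 mm³; iv tail-vein dosing in TPPW at 10 mL/kg on days 1,3,5,8,10,12,15,17,19; tumors followed after dosing stopped, study ending day 42 or day 60.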

[4] = AUC (0 to infinity) in Sprague-Dawley rat at 1 mg/kg, iv administered using PEG400/water as vehicle; type: ADME, organism-based; parameters: time infinity, dose 1 mg/kg, route intravenous; settings: plasma; how it was run: as §2
[5] = Clearance in Sprague-Dawley rat at 1 mg/kg, iv administered using PEG400/water as vehicle; type: ADME, organism-based; parameters: dose 1 mg/kg, route intravenous; settings: in vivo; how it was run: as §2
[6] = tested on: HCT-116; experiment: Antiproliferative activity against human HCT116 cells after 72 hrs by BrdU-based ELISA; type: functional, cell-based; settings: HCT-116, 72 h
How it was run: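 HCT-116 cells in McCoy's 5A with 10% FBS and pen/strep, seeded 800 cells/well, left overnight at 37 °C, 5% CO2. Nine-point 3-fold serial dilutions in DMSO added for 72 h; BrdU colorimetric ELISA read at 450 and 690 nm. IC50 is the concentration halving proliferation; duplicate runs averaged.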

[7] = Half life in Nu/Nu rat at 10 mg/kg, iv administered using TPPW as vehicle; type: ADME, organism-based; parameters: dose 10 mg/kg, route intravenous; settings: in vivo; how it was run: as §1
[8] = Clearance in athymic Nu/Nu rat at 10 mg/kg, iv administered using TPPW as vehicle; type: ADME, organism-based; parameters: dose 10 mg/kg, route intravenous; settings: in vivo; how it was run: as §1
[9] = Protein binding in plasma; type: ADME, cell-free; settings: read-out: PPB
[10] = target: T1, Aurora kinase B (Homo sapiens, UniProt Q96GD4); experiment: Inhibition of Aurora kinase B in human HCT116 cells assessed as induction of 8N polyploidy; type: cell-based; settings: HCT-116
[11] = AUC (0 to infinity) in Nu/Nu rat at 3 mg/kg, iv administered using TPPW as vehicle; type: ADME, organism-based; parameters: time infinity, dose 3 mg/kg, route intravenous; settings: plasma; how it was run: as §1
[12] = tested on: HCT-116; experiment: Antitumor activity against human HCT116 cells xenografted in athymic nude rat assessed as tumor growth inhibition at 10 mg/kg, iv administered every other day from day 10 post tumor-injection for 3 weeks relative to vehicle treated control; type: functional; settings: read-out: TGI
How it was run: (§3)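 Subcutaneous flank HCT-116 xenografts in nude rats; at Day 1 groups of 10 with mean tumor 301-306 mm³. Tail-vein iv in TPPW (2% Tween-80, 5% propylene glycol, 10% PG-400, 83% water) at 10 mL/kg, weight-adjusted: days 1,3,5,8,10,12,15,17,19 or days 1-4, 8-11, 15-18. Irinotecan control 100 mg/kg ip weekly ×3.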

[13] = target: T2, Aurora kinase C (Homo sapiens, UniProt Q9UQB9); experiment: Binding affinity to Aurora kinase C
T2 sequence (Q9UQB9 whole entry): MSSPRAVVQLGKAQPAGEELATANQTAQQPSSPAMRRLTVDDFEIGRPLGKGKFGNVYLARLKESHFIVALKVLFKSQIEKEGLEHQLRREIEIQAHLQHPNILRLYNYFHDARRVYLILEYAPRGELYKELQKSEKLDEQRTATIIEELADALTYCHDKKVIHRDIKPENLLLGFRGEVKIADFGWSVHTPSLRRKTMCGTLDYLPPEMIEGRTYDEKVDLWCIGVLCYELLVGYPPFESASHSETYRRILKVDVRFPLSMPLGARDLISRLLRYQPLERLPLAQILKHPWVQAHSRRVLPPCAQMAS

[14] = AUC (0 to infinity) in Nu/Nu rat at 30 mg/kg, iv administered using TPPW as vehicle; type: ADME, organism-based; parameters: time infinity, dose 30 mg/kg, route intravenous; settings: plasma; how it was run: as §1
[15] = Volume of distribution in Nu/Nu rat at 10 mg/kg, iv administered using TPPW as vehicle; type: ADME, organism-based; parameters: dose 10 mg/kg, route intravenous; settings: in vivo; how it was run: as §1
[16] = tested on: Rattus norvegicus; experiment: Toxicity in athymic nude rat bearing human HCT116 cells assessed as adverse effects at 5 to 10 mg/kg, iv administered QD for 4 days per week followed by 3 days off per week for 3 weeks; type: organism-based, HCT-116; parameters: dose 5-10 mg/kg, route intravenous; settings: in vivo; how it was run: as §3
[17] = tested on: Rattus norvegicus; experiment: Toxicity in athymic nude rat bearing human HCT116 cells assessed body weight loss at 40 mg/kg, iv administered every other day from day 10 post tumor-injection for 3 weeks; type: organism-based, HCT-116; parameters: dose 40 mg/kg, route intravenous; settings: in vivo, 504 h; how it was run: as §3
[18] = target: T3, Aurora kinase A (Homo sapiens, UniProt O14965); experiment: Inhibition of Aurora kinase A autophosphorylation in human HEK293 cells after 2 hrs by phosphor antibody readout assay; type: cell-based
T3 sequence (O14965 whole entry): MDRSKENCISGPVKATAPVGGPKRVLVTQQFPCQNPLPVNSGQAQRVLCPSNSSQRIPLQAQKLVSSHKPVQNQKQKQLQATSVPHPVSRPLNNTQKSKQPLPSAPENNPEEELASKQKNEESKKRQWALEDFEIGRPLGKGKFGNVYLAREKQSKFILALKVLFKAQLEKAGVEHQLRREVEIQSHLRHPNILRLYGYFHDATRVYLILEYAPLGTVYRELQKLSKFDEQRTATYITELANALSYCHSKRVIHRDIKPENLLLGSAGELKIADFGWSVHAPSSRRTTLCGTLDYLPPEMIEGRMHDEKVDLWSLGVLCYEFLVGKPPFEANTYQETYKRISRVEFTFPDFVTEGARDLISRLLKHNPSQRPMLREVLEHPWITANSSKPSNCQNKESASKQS

[19] = target: T1, Aurora kinase B; experiment: Inhibition of Aurora kinase B-mediated histone H3 Ser10 phosphorylation in human HCT116 cells after 2 hrs by sandwich ELISA; type: cell-based, HCT-116
How it was run: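 HCT-116 cells seeded 4 × 10⁴/well, 4-6 h at 37 °C, then arrested overnight (16-18 h) with nocodazole at 66 ng/mL final. Treated 2 h with nine-point 3-fold dilutions in DMSO; lysed with phosphatase inhibitor, phospho-H3 (Ser10) sandwich ELISA read at 450 nm. IC50 = 50% inhibition of phosphorylation; duplicate runs averaged.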

[20] = Half life in Nu/Nu rat at 30 mg/kg, iv administered using TPPW as vehicle; type: ADME, organism-based; parameters: dose 30 mg/kg, route intravenous; settings: in vivo; how it was run: as §1
[21] = tested on: HCT-116; experiment: Antitumor activity against human HCT116 cells xenografted in athymic nude rat assessed as tumor growth inhibition at 20 mg/kg, iv administered every other day from day 10 post tumor-injection for 3 weeks relative to vehicle treated control; type: functional; settings: read-out: TGI; how it was run: as §3
[22] = Volume of distribution in Sprague-Dawley rat at 1 mg/kg, iv administered using PEG400/water as vehicle; type: ADME, organism-based; parameters: dose 1 mg/kg, route intravenous; settings: in vivo; how it was run: as §2
[23] = Volume of distribution in Nu/Nu rat at 3 mg/kg, iv administered using TPPW as vehicle; type: ADME, organism-based; parameters: dose 3 mg/kg, route intravenous; settings: in vivo; how it was run: as §1
[24] = target: T1, Aurora kinase B; experiment: Binding affinity to Aurora kinase B catalytic domain by competition binding assay
[25] = Clearance in athymic Nu/Nu rat at 30 mg/kg, iv administered using TPPW as vehicle; type: ADME, organism-based; parameters: dose 30 mg/kg, route intravenous; settings: in vivo; how it was run: as §1
[26] = AUC (0 to infinity) in Nu/Nu rat at 10 mg/kg, iv administered using TPPW as vehicle; type: ADME, organism-based; parameters: time infinity, dose 10 mg/kg, route intravenous; settings: plasma; how it was run: as §1
[27] = tested on: HCT-116; experiment: Antitumor activity against human HCT116 cells xenografted in athymic nude rat assessed as tumor growth inhibition at 5 mg/kg, iv administered QD for 4 days per week followed by 3 days off per week for 3 weeks; type: functional, organism-based; parameters: dose 5 mg/kg; how it was run: as §3
[28] = target: T3, Aurora kinase A; experiment: Binding affinity to Aurora kinase A catalytic domain by competition binding assay
[29] = Half life in Nu/Nu rat at 3 mg/kg, iv administered using TPPW as vehicle; type: ADME, organism-based; parameters: dose 3 mg/kg, route intravenous; settings: in vivo; how it was run: as §1
[30] = tested on: HCT-116; experiment: Antitumor activity against human HCT116 cells xenografted in athymic nude rat assessed as tumor growth inhibition at 10 mg/kg, iv administered QD for 4 days per week followed by 3 days off per week for 3 weeks; type: functional, organism-based; parameters: dose 10 mg/kg; how it was run: as §3
[31] = Clearance in athymic Nu/Nu rat at 3 mg/kg, iv administered using TPPW as vehicle; type: ADME, organism-based; parameters: dose 3 mg/kg, route intravenous; settings: in vivo; how it was run: as §1
[32] = tested on: Rattus norvegicus; experiment: Toxicity in athymic nude rat bearing human HCT116 cells assessed body weight loss up to 20 mg/kg, iv administered every other day from day 10 post tumor-injection for 3 weeks; type: organism-based, HCT-116; parameters: dose 20 mg/kg, route intravenous; settings: in vivo, 504 h; how it was run: as §3

T1 sequence (Q96GD4 whole entry): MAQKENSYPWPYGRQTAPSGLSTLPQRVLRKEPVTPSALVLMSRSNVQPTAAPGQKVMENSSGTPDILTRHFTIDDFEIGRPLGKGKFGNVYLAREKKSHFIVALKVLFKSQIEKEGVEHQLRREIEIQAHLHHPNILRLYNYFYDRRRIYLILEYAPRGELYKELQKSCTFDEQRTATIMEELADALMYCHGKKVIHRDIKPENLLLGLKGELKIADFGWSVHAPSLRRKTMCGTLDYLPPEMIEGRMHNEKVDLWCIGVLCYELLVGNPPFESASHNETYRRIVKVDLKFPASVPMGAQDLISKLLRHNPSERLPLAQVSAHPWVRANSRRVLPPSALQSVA

Q: What does the source list for Cc1cc(Nc2nc(Sc3ccc(NC(=O)CN4CC[C@@H](C(=O)NC5CCCC5)C4)cc3)nn3cccc23)n[nH]1?
A: Vd [1]: 0.84 L/kg; half-life [2]: 9.4 h; Activity [3]: Active; AUC(0-inf) [4]: 1.8 µM·h; clearance [5]: 16.9 mL/min/kg; IC50 [6]: 2.3 nM; half-life [7]: 3.8 h; clearance [8]: 20.7 mL/min/kg; fraction unbound [9]: 0.01; inhibition [10]: Dose-dependent effect; AUC(0-inf) [11]: 3.2 µM·h; inhibition in vivo at 10 mg/kg [12]: 77%; Kd [13]: < 10 nM; AUC(0-inf) [14]: 62.5 µM·h; Vd [15]: 1.1 L/kg; Activity [16]: Non-toxic; Activity [17]: > 10%; IC50 [18]: 2 nM; IC50 [19]: 3 nM; half-life [20]: 3.4 h; inhibition in vivo at 20 mg/kg [21]: 82%; Vd [22]: 3.49 L/kg; Vd [23]: 1 L/kg; Kd [24]: 1.9 nM; clearance [25]: 14.7 mL/min/kg; AUC(0-inf) [26]: 14.6 µM·h; TGI [27]: Active; Kd [28]: 9.3 nM; half-life [29]: 1.5 h; TGI [30]: Active; clearance [31]: 27.9 mL/min/kg; Activity [32]: Non-toxic
